MEKK2wt PB1 HTS – modulators of MEK5 binding to wildtype MEKK2, primary screen, biochemical, multiplex bead flow cytometry, Alexa488-MEK5; Mitogen-activated protein kinase kinase kinase 2 (Homo sapiens), Q9Y2U5; binding response (% of control), % at 10 µM; Alexa488-MEK5 binding to MEKK2 WT; actives lie on both sides; actives 1.1% (n = 290,000); in the data active = binding response below about 67% or above about 130%
DNA FID counter – compounds displacing fluorescent DNA intercalator, primary screen, artefact control for HCV NS3 helicase inhibitor project, biochemical, FID fluorescence. AID 1845, 2009. DNA fluorescent intercalator displacement. inhibition, % at 7.9 µM. actives 0.17% (n = 290,000); in the data active = inhibition above about 37%;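 also: 0% = vehicle and 100% = reference compound; higher means more ethidium bromide displaced from hairpin DNA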
T cruzi inh – inhibitors of intracellular T. cruzi growth, primary screen, luminescence, NIH3T3 host cells | T. cruzi beta-gal in NIH3T3, 90 h | inhibition, % (test concentration not listed) | actives 1.4% (n = 300,000);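 active = mean inhibition across valid replicates above about 55%, limit read from the data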;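 also: signal also drops with host cell toxicity which is not excluded here; 0% = plate median of DMSO wells and 100% = zero luminescence signal; higher percent means less beta-gal luminescence so fewer parasites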
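Assay system: NIH/3T3 host cells with β-galactosidase reporter T. cruzi; input: 5,000 host fibroblasts per well; compound: single 50 nL compound addition per well in DMSO; timing: ≥90 h infection period, 3 h prior cell attachment; measured by: GalScreen β-gal luminescence, detergent lysis, 60 min; evaluation: percent inhibition of parasite-derived β-gal signal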
MEKK3 PB1 HTS – modulators of MEKK3-MEK5 PB1 binding, primary screen, biochemical, wildtype MEKK3, multiplex bead flow cytometry, Alexa488-MEK5 | AID 1529, 2009 | bead-based flow cytometry, Alexa488-MEK5 binding to MEKK3; actives lie on both sides; 0 = blocked by unlabeled MEK5, 100 = vehicle | binding response (% of control), % at 10 µM | actives 1.4% (n = 290,000) | Mitogen-activated protein kinase kinase kinase 3 (Homo sapiens), Q99759;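 active = binding response more than 3 SD above or below the average of its plate-row segment, actives on both sides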;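 also: Alexa488 bead fluorescence after subtracting the streptavidin-only scavenger bead signal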
Target sequence (Q99759 whole entry, looked up): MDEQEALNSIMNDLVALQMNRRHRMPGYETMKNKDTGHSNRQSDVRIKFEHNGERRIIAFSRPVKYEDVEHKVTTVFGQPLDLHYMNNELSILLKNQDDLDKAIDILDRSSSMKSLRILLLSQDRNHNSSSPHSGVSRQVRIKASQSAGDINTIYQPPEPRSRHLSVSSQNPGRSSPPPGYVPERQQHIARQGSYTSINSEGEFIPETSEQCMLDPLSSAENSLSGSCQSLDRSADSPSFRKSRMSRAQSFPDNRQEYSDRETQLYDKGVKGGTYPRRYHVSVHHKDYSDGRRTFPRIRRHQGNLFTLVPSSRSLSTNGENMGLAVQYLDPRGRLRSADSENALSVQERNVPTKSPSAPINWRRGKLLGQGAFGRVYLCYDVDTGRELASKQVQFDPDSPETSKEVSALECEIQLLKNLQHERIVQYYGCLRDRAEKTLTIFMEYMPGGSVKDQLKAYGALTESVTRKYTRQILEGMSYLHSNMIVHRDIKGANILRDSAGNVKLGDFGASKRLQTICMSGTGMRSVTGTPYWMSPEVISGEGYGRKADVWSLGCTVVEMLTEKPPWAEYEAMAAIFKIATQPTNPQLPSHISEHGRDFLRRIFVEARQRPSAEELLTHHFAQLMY
MEKK2mut PB1 HTS – MEK5 binding signal on mutant MEKK2 PB1, primary screen, biochemical, multiplex bead flow cytometry, Alexa488-MEK5 | Alexa488-MEK5 binding to MEKK2 mutant | percent response, % at 10 µM | actives 0.35% (n = 290,000) | AID 1530, 2009; in the data active = percent response above about 24%, passing the limit was not always enough
NS3 helicase inh – inhibitors of HCV NS3 helicase, primary screen, biochemical, Cy5 molecular beacon fluorescence; Hepatitis C virus NS3 helicase; NS3 helicase DNA unwinding; inhibition, % at 10.9 µM; actives 0.56% (n = 290,000);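 active = inhibition above the mean of all tested compounds plus 3 SD, set per campaign, cut at about 35% in these data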;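 also: 0% = DMSO wells and 100% = thioflavine S control wells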
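Measured by: Cy5 fluorescence, 0 and 60 min reads / Assay system: NS3 helicase fragment of HCV / Control set: low DMSO, high thioflavine S at 110 µM / Times: 1 h reaction at 25 °C, ATP-initiated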
MEKK2wt confirm – modulators of MEK5 binding to wildtype MEKK2, confirmation, biochemical, single concentration, multiplex bead flow cytometry. shares compounds with MEKK3 PB1 HTS. Alexa488-MEK5 binding to MEKK2 WT; actives lie on both sides. binding response (% of control), % at 10 µM. actives 2.4% (n = 5,900). AID 1892, 2009; in the data active = binding response below about 16% or above about 210%; inactive = in between
MEKK2mut-MEK5 – mutant MEKK2 PB1-MEK5 binding signal retest – biochemical, single concentration, multiplex bead flow cytometry, confirmation | shares compounds with MEKK3 PB1 HTS | Alexa488-MEK5 binding to MEKK2 mutant | percent response, % at 10 µM | actives 2% (n = 5,900); in the data active = percent response mostly above about 71%, no sharp cut-off; inactive = mostly below about 38%;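 also: higher means compound restores mutant binding toward wildtype level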
MEKK3-MEK5 inh – MEKK3 wild-type PB1 binding to MEK5, inhibitors, confirmation, biochemical, bead multiplex flow cytometry, single concentration, wildtype | shares compounds with MEKK3 PB1 HTS | Alexa488-MEK5 binding to MEKK3; active compounds read low | binding response (% of control), % at 10 µM | actives 1.8% (n = 5,900);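 active = binding response below 72% of control, or above a set upper limit, though filed actives all read lower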;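 also: 100% = DMSO only wells and 0% = binding blocked by excess unlabeled MEK5; lower values mean stronger disruption of MEK5 binding to MEKK3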
An asterisk follows results filed as active; ? = inconclusive; . = no result shown; [ ] = another dose, or the depositor's remark. Most compounds without a hit are left out; they make up all but 4.1% or so of the library.

SMILES	MEKK2wt PB1 HTS	DNA FID counter	T cruzi inh	MEKK3 PB1 HTS	MEKK2mut PB1 HTS	NS3 helicase inh	MEKK2wt confirm	MEKK2mut-MEK5	MEKK3-MEK5 inh
CCc1nnc(NC(=O)Cc2c[nH]c3ccccc23)s1	121	-4	-7	138*	7	-1	103	5	107
Cc1cc(N2CCCCC2)nc(SCc2ccc(C#N)cc2)n1	115	-12	25	122*	4	0	85	0	91
COC(=O)C1=C(C)NC(=O)NC1c1ccc(-c2ccc(Cl)cc2)o1 (stereo unspecified)	4.0*[inhibitor]	-21	9	94	-1	3	108	6	108
CC(=O)C1=C(O)C(=O)N(c2ccc(S(=O)(=O)Nc3nccs3)cc2)C1c1ccc([N+](=O)[O-])cc1 (stereo unspecified)	62*[inhibitor]	-23	-5	57*[inhibitor]	-47	11	103	4	105
C=CCN1C(=O)C(CC(=O)Nc2ccc(OCCC)cc2)N(CCCN2CCN(Cc3ccccc3)CC2)C1=S (stereo unspecified)	183*	30	67*	111	42	-89	148	22	110
CCN1CC(CN(C)Cc2nc(-c3ccco3)oc2C)CC1=O (stereo unspecified)	107	-4	-10	108	5	4	.	.	.
COc1ccc(CCNC(=O)CNC(=O)Cn2ccc3ccccc3c2=O)cc1OC	99	-11	-7	95	-2	-4	.	.	.
COc1ccc(C(C)NCCC(c2ccc(OC(C)C)cc2)c2ccccc2OC)cc1 (stereo unspecified)	194*	26	?	110	45*	-78	180	44	109
CCN(CC)CCCN(C(=O)c1ccc(Br)cc1)c1nc(-c2ccc(OC)cc2)cs1	176*	32	35	100	24*	-45	152	21	78
COC(=O)c1ccccc1NC(=O)C1CC(=O)N(c2ccc(C)c(C)c2)C1 (stereo unspecified)	127	-21	11	131*	6	-3	99	-13	102
O=C(O)CC1(CC(=O)Nc2ccc(Cl)cc2C(=O)c2ccccc2)CCCC1	103	-42	32	105	0	-7	.	.	.
CC12CCCC[C@@H]1CCC1C2CCC2(C)C1CC[C@@]2(O)CNCCO (stereo partly specified)	136*	-4	-2	106	25*	-52	107	10	87
CCN(CC)c1ccc2cc(-c3nc(-c4ccc(OC)cc4)cs3)c(=O)oc2c1	232*	-9	.	183*	289*	13	52	-44	60*
Cc1onc(-c2c(F)cccc2Cl)c1C(=O)N(C)C1CCCCC1	108	-32	3	103	9	-9	.	.	.
CN(C)/C=C(\C#N)C(=O)N/N=C/c1ccccc1	106	7	-12	111	-2	-17	.	.	.
O=C(N/N=C/c1ccncc1)c1cccc(N/N=C/c2ccncc2)c1	100	0	-5	98	-1	0	.	.	.
O=C(C(=O)N1CCc2ccccc2C1)c1cn(CC(=O)N2CCCC2)c2ccccc12	110	-24	-23	131*	2	0	101	2	103
O=C(/N=C1/c2ccccc2CN1c1ccccc1)Nc1ccccc1	109	0	9	138*	1	-6	102	4	103
CCOC(=O)c1cnc2c(ccc3ccccc32)c1NCCCN(C)C	151*	81*	?	111	9	14	129	16	102
CCCCCCOC(=O)C[N+](C)(C)CCOC1CC2CCC1(C)C2(C)C (stereo unspecified)	202*	23	72*	113	14	-61	146	23	106
CCc1ccc(/C(C)=N/NC(=O)CNC(=O)/C=C/c2ccco2)cc1	.	.	-8	.	.	.	.	.	.
CCOc1ccc(C(=O)Nc2ccc(NC(=O)c3ccccc3)cc2)cc1Br	103	-4	-3	100	5	-6	.	.	.
CCCOC1CCCN(C(=O)c2ccc3oc(C(C)C)nc3c2)C1 (stereo unspecified)	108	-46	-4	101	6	-8	.	.	.
Cc1c(CCOC(=O)C23CC4(C)CC(C)(CC(C)(C4)C2)C3)sc[n+]1CC(=O)c1ccccc1	158*	-1	31	98	23	-45	154	17	106
CCN1CCN(Cc2ccc(NC(=O)c3ccc(C)c(NC(=O)c4ccc5n[nH]nc5c4)c3)cc2C(F)(F)F)CC1	88	.	-19	115	11	.	.	.	.
SMILES	MEKK2wt PB1 HTS	DNA FID counter	T cruzi inh	MEKK3 PB1 HTS	MEKK2mut PB1 HTS	NS3 helicase inh	MEKK2wt confirm	MEKK2mut-MEK5	MEKK3-MEK5 inh
CC(=O)NC1=NN(C(C)=O)C2(CCCC2)S1	119	-2	4	132*	0	4	107	6	105
O=C(O)c1cccc(N/N=C/C2=C(Cl)c3cc(Cl)ccc3SC2)c1	10*[inhibitor]	-17	-6	28*[inhibitor]	-79	10	104	1	107
CCOC(=O)c1cnc(-n2nc(C)cc2C)nc1Nc1ccccc1OC	102	-4	.	102	3	4	.	.	.
COc1ccccc1CCNC(=O)c1cc(COc2cccc(C(F)(F)F)c2)on1	101	-34	14	101	3	-4	.	.	.
CSCC[C@H](NC(=O)Cc1c(C)c2c(cc(C)c3c(C)coc32)oc1=O)C(=O)O	104	-29	-6	103	7	15	.	.	.
CC(C)(C)S(=O)(=O)c1cnc(-c2cnccn2)nc1N	114	-4	-12	134*	29	10	94	-6	98

Screens as filed in PubChem.
